Assay results as given in ChEMBL document CHEMBL1153575, “Synthesis and in vitro anticancer activity of 2,4-azolidinedione-acetic acids derivatives” (2009).

What was measured:
Type in all cases: functional
NCI-H460 = assay: Cytotoxicity against human NCI-H460 cells assessed as cell growth at 100 uM after 48 hrs by sulforhodamine B assay; settings: NCI-H460, 48 h, read-out: Activity
Procedure, shortened: (§1)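 Primary one-dose screen on a three-line panel (MCF7 breast, NCI-H460 lung, SF-268 CNS) at 10^-4 M. Cells were preincubated 24–48 h before a single addition of the agent, followed by 48 h incubation. Endpoint was SRB protein staining, reported as percent growth versus untreated controls.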

MCF7 = assay: Cytotoxicity against human MCF7 cells assessed as cell growth at 100 uM after 48 hrs by sulforhodamine B assay; settings: MCF7, 48 h, read-out: Activity; procedure, shortened: as §1
SF-268 = assay: Cytotoxicity against human SF268 cells assessed as cell growth at 100 uM after 48 hrs by sulforhodamine B assay; settings: SF-268, 48 h, read-out: Activity; procedure, shortened: as §1
CCRF-CEM = assay: Growth inhibition of human CCRF-CEM cells after 48 hrs by sulforhodamine B assay; settings: for TGI: read-out: pTGI (converted)
Procedure, shortened: (§2)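 Five-concentration assay in about 60 human tumour lines, using 10-fold dilutions from 10^-4 to 10^-8 M with 48 h continuous exposure and an SRB protein endpoint. Percent growth at each level comes from time-zero, untreated-control and treated absorbances. GI50 is 50% lower net protein increase than control. Values beyond the tested range are given as greater or less than the extreme concentration.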

U-251 = assay: Growth inhibition of human U251 cells after 48 hrs by sulforhodamine B assay; settings: U-251, 48 h; procedure, shortened: as §2
[1] = Growth inhibition of human 786-O cells after 48 hrs by sulforhodamine B assay; settings: 786-0, 48 h; procedure, shortened: as §2
MOLT-4 = assay: Growth inhibition of human MOLT4 cells after 48 hrs by sulforhodamine B assay; settings: MOLT-4, 48 h; procedure, shortened: as §2
NCI-H226 = assay: Growth inhibition of human NCI-H226 cells after 48 hrs by sulforhodamine B assay; settings: NCI-H226, 48 h; procedure, shortened: as §2
HCT-116 = assay: Growth inhibition of human HCT116 cells after 48 hrs by sulforhodamine B assay; settings: HCT-116, 48 h; procedure, shortened: as §2
HOP-92 = assay: Growth inhibition of human HOP92 cells after 48 hrs by sulforhodamine B assay; settings: HOP-92, 48 h; procedure, shortened: as §2
ACHN = assay: Growth inhibition of human ACHN cells after 48 hrs by sulforhodamine B assay; procedure, shortened: as §2
[2] = Growth inhibition of human Hs 578T cells after 48 hrs by sulforhodamine B assay; procedure, shortened: as §2
A549 = assay: Growth inhibition of human A549 cells after 48 hrs by sulforhodamine B assay; settings: A549, 48 h; procedure, shortened: as §2
RPMI-8226 = assay: Growth inhibition of human RPMI8226 cells after 48 hrs by sulforhodamine B assay; settings: RPMI-8226, 48 h; procedure, shortened: as §2
MDA-MB-231 = assay: Growth inhibition of human MDA-MB-231 cells after 48 hrs by sulforhodamine B assay; settings: MDA-MB-231, 48 h; procedure, shortened: as §2
M14 = assay: Growth inhibition of human M14 cells after 48 hrs by sulforhodamine B assay; settings: M14, 48 h; procedure, shortened: as §2
HOP-62 = assay: Growth inhibition of human HOP62 cells after 48 hrs by sulforhodamine B assay; settings: HOP-62, 48 h; procedure, shortened: as §2
SN12C = assay: Growth inhibition of human SN12C cells after 48 hrs by sulforhodamine B assay; procedure, shortened: as §2
[3] = read-out: pLC50 (the source's name) (converted)

O=C(CN1C(=O)N/C(=C\c2ccc(F)cc2)C1=O)Nc1ccccc1C(F)(F)F
growth at 100 µM (NCI-H460): 119% | growth at 100 µM (MCF7): 87% | growth at 100 µM (SF-268): 100%

COc1ccc(/C=C2\NC(=O)N(CC(=O)Nc3ccc(OC)cc3)C2=O)cc1
GI50 (CCRF-CEM): 0.195 µM | LC50 (CCRF-CEM): > 100 µM | TGI (CCRF-CEM): > 100 µM | GI50 (U-251): 30.9 µM | LC50 (U-251): > 100 µM | TGI (U-251; read-out: pTGI (converted)): > 100 µM

O=C(CN1C(=O)S/C(=C/c2ccc(Cl)cc2)C1=O)Nc1cccc(C(F)(F)F)c1
growth at 100 µM (NCI-H460): 99% | growth at 100 µM (MCF7): 100% | growth at 100 µM (SF-268): 110%

O=C(/C=C1\SC(=O)N(CC(=O)Nc2ccccc2C(F)(F)F)C1=O)Nc1ccc(F)cc1
growth at 100 µM (NCI-H460): 77% | growth at 100 µM (MCF7): 74% | growth at 100 µM (SF-268): 75%

O=C(CN1C(=O)N/C(=C/c2ccc(Cl)cc2)C1=O)Nc1cccc(C(F)(F)F)c1
GI50 [1]: 13.8 µM | CC50 [1, 3]: 89.1 µM | TGI ([1]; read-out: pTGI (converted)): 35.5 µM | GI50 (MOLT-4): 2.51 µM | CC50 (MOLT-4; [3]): > 100 µM | TGI (MOLT-4; read-out: pTGI (converted)): > 100 µM | GI50 (CCRF-CEM): 13.5 µM | LC50 (CCRF-CEM): > 100 µM | TGI (CCRF-CEM): > 100 µM | GI50 (NCI-H226): 13.2 µM | CC50 (NCI-H226; [3]): > 100 µM | TGI (NCI-H226; read-out: pTGI (converted)): 46.8 µM | growth at 100 µM (NCI-H460): 4% | GI50 (HCT-116): 13.8 µM | LC50 (HCT-116): > 100 µM | TGI (HCT-116; read-out: pTGI (converted)): 66.1 µM | GI50 (HOP-92): 5.37 µM | LC50 (HOP-92): > 100 µM | TGI (HOP-92; read-out: pTGI (converted)): 28.8 µM | GI50 (ACHN): 14.5 µM | CC50 (ACHN; [3]): 56.2 µM | TGI (ACHN; read-out: pTGI (converted)): 28.8 µM | GI50 [2]: 10.5 µM | CC50 [2, 3]: > 100 µM | TGI ([2]; read-out: pTGI (converted)): 77.6 µM | GI50 (A549): 10.7 µM | CC50 (A549; [3]): > 100 µM | TGI (A549; read-out: pTGI): > 100 µM | GI50 (RPMI-8226): 0.01 µM | LC50 (RPMI-8226): 28.2 µM | TGI (RPMI-8226; read-out: pTGI (converted)): 6.92 µM | GI50 (MDA-MB-231): 4.57 µM | LC50 (MDA-MB-231): > 100 µM | TGI (MDA-MB-231; read-out: pTGI (converted)): 22.9 µM | GI50 (M14): 14.5 µM | CC50 (M14; [3]): > 100 µM | TGI (M14; read-out: pTGI): > 100 µM | GI50 (HOP-62): 12.6 µM | LC50 (HOP-62): 69.2 µM | TGI (HOP-62; read-out: pTGI (converted)): 29.5 µM | growth at 100 µM (MCF7): 58% | growth at 100 µM (SF-268): 100% | GI50 (SN12C): 12 µM | LC50 (SN12C): 100 µM | TGI (SN12C; read-out: pTGI (converted)): 34.7 µM

O=C(CC1NC(=O)NC1=O)Nc1nccs1 (configuration not stated)
growth at 100 µM (NCI-H460): 108% | growth at 100 µM (MCF7): 111% | growth at 100 µM (SF-268): 114%

O=C(/C=C1\SC(=O)N(CC(=O)Nc2ccc(Cl)cc2)C1=O)Nc1ccc(Cl)cc1
growth at 100 µM (NCI-H460): 107% | growth at 100 µM (MCF7): 111% | growth at 100 µM (SF-268): 116%

O=C(CN1C(=O)S/C(=C\C=C\c2ccccc2)C1=O)Nc1ccc(Cl)cc1
growth at 100 µM (NCI-H460): 108% | growth at 100 µM (MCF7): 92% | growth at 100 µM (SF-268): 98%

O=C(/C=C1\SC(=O)N(CC(=O)Nc2ccccc2C(F)(F)F)C1=O)Nc1ccc(Cl)cc1
growth at 100 µM (NCI-H460): 87% | growth at 100 µM (MCF7): 61% | growth at 100 µM (SF-268): 86%
